Folding enthalpy and Tm data for 55 sequences are collected here from the array DNA melting data of Ke et al. (doi:10.1101/2024.01.08.574731).

Data set [1] in a line: folding enthalpy; higher = less favourable; fluorescence melt of hairpins on a sequencing array, two-state fit. Conditions: sodium 0.088 M. The essentials: (§1)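 Two-state fits, bootstrapped, provided melting temperature and folding enthalpy from Cy3 fluorescence normalised to pre-quench Cy3 and to control constructs. Library hairpins with annealed Cy3 and quencher oligos were imaged on a sequenced MiSeq flow cell in 50 mM Na-HEPES pH 8.0, 25 mM NaCl, at 2.5 °C intervals up to 60 °C. Four replicates were combined with inverse-variance weighting. A 9.35 °C upward shift was applied to fitted temperatures to match UV melts.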

A short description of data set [2]: melting temperature; fluorescence melt of hairpins on a sequencing array, two-state fit, raised by 9.35 °C to match UV melts. The note with it: sodium 0.088 M. The essentials: as §1

Turning to GTTGAAGGAAACTCCAAC ((((.((....)).)))), the folding enthalpy in data set [1] is -17.5 kcal/mol. Further, the Tm in data set [2] is 29.5 °C.
GTTGAAGGAAACTTCAAC (((((((....))))))): the folding enthalpy in data set [1] is -51.5 kcal/mol. Further, in data set [2], the Tm was found to be 54.2 °C.
In the same order, the values of GTTGACGAAAGTCAAAAC ((((((....)))..))) are -11.5 kcal/mol and 38.4 °C.
Consider GTTGACGAAAGTCATAAC ((((((....)))..))), for which the folding enthalpy in data set [1] is -12.9 kcal/mol. Further, in data set [2], the Tm is 33.5 °C.
Turning to GTTGACGAAAGTCGCAAC ((((((....)))..))), in data set [1], the folding enthalpy was -13.3 kcal/mol. Further, the Tm in data set [2] is 31 °C.
In the case of GTTGACGAAAGTCGGAAC ((((((....)))..))), the folding enthalpy in data set [1] was -8.87 kcal/mol. In addition, the Tm in data set [2] is 32.7 °C.
For the sequence GTTGACGAAAGTCTCAAC ((((((....)))..))), in data set [1], the folding enthalpy was -9.94 kcal/mol. Besides, the Tm in data set [2] was 28 °C.
Take GTTGACGAAAGTCTTAAC ((((((....)))..))): the folding enthalpy in data set [1] is -10 kcal/mol. Besides, the Tm in data set [2] turned out to be 28.1 °C.
In the same order, the values of GTTGAGACGAAAGTCAAC (((..(((....)))))) are -15.6 kcal/mol and 38.4 °C.
On to GTTGAGCGAAAGCTAAAC (((.(((....))).))), for which, in data set [1], the folding enthalpy is -26.5 kcal/mol. In data set [2], the Tm came out at 48 °C.
With GTTGAGGGAAACCTTAAC (((.(((....))).))), the folding enthalpy in data set [1] was -31.4 kcal/mol. In addition, in data set [2], the Tm amounted to 37 °C.
For GTTGAGGGAAACCTTGAC ((..(((....)))..)), the folding enthalpy in data set [1] is -12 kcal/mol. In data set [2], the Tm was determined as 29.7 °C.
As for GTTGAGGGAAACTTCAAC (((((.(....).))))), the folding enthalpy in data set [1] was -33.6 kcal/mol. The Tm in data set [2] came to 40.5 °C.
In the case of GTTGATGAAAATCAAC ((((((....)))))), the folding enthalpy in data set [1] was -33.9 kcal/mol. In addition, in data set [2], the Tm amounted to 52.4 °C.
In the case of GTTGCACCGAAAGGTAAC (((..(((....)))))), the folding enthalpy in data set [1] is -14.4 kcal/mol. Besides, in data set [2], the Tm was 30.4 °C.
Consider GTTGCAGCGAAAGCTAAC (((..(((....)))))), for which the folding enthalpy in data set [1] was -11.6 kcal/mol. Also, in data set [2], the Tm turned out to be 29.2 °C.
In the same order, the values of GTTGCAGGAAACTACAAC ((((.((....)).)))) are -27.6 kcal/mol and 37 °C.
With GTTGCCGAAAGGCACAAC ((((((....)))..))), the folding enthalpy in data set [1] is -8.02 kcal/mol. For the same sequence, the Tm in data set [2] amounted to 35.7 °C.
GTTGCCGAAAGGCCGAAC ((((((....)))..))): the folding enthalpy in data set [1] was -7.22 kcal/mol. Further, in data set [2], the Tm stood at 27.1 °C.
In the same order, the values of GTTGCCGGAAACGGCAGC (.(((((....))))).) are -14.4 kcal/mol and 57.5 °C.
Regarding GTTGCGCCGAAAGGCAAC (((..(((....)))))), the folding enthalpy in data set [1] is -13.2 kcal/mol. For the same sequence, in data set [2], the Tm stood at 42.4 °C.
GTTGCGCGAAAGCGTAAC (((.(((....))).))): the folding enthalpy in data set [1] was -29.8 kcal/mol. Further, in data set [2], the Tm turned out to be 58.1 °C.
In the same order, the values of GTTGCTCGAAAGAGAAAC (((.(((....))).))) are -32.3 kcal/mol and 48 °C.
As to GTTGCTCGAAAGAGGAAC (((.(((....))).))), in data set [1], the folding enthalpy was -38.2 kcal/mol. Moreover, the Tm in data set [2] was found to be 53.9 °C.
Turning to GTTGCTGGAAACAGTGAC ((..(((....)))..)), in data set [1], the folding enthalpy is -28.4 kcal/mol. Further, the Tm in data set [2] turned out to be 39.2 °C.
In the case of GTTGGACGAAAGTCGAAC (((.(((....))).))), the folding enthalpy in data set [1] was -16.8 kcal/mol. For the same sequence, the Tm in data set [2] was found to be 49.1 °C.
In the same order, the values of GTTGGAGGAAACTCCAAC (((((((....))))))) are -36 kcal/mol and 60.8 °C.
Regarding GTTGGAGGAAACTTCGAC ((.(.((....)).).)), the folding enthalpy in data set [1] is -24.3 kcal/mol. In addition, the Tm in data set [2] worked out at 34.2 °C.
On the same counts, the results for GTTGGATCGAAAGATAAC (((..(((....)))))) are -6.79 kcal/mol and 27.3 °C.
As for GTTGGCCGAAAGGCAAAC (((.(((....))).))), the folding enthalpy in data set [1] is -21.8 kcal/mol. Moreover, the Tm in data set [2] came out at 56.8 °C.
On the same counts, the results for GTTGGCGAAAGCCATAAC ((((((....)))..))) are -10.2 kcal/mol and 35.7 °C.
Consider GTTGGCGAAAGCCGAAC ((((((....))).))), for which the folding enthalpy in data set [1] was -13.8 kcal/mol. Further, the Tm in data set [2] is 50.5 °C.
For the sequence GTTGGCGAAAGCCTCAAC ((((((....)))..))), the folding enthalpy in data set [1] is -10.6 kcal/mol. Besides, in data set [2], the Tm was found to be 29.9 °C.
In the case of GTTGGCGGAAACGCTAAC (((.(((....))).))), the folding enthalpy in data set [1] is -30.9 kcal/mol. For the same sequence, in data set [2], the Tm turned out to be 53.1 °C.
Take GTTGGGAAACCAAC (((((....))))): in data set [1], the folding enthalpy was -27.9 kcal/mol. In data set [2], the Tm was determined as 51.7 °C.
As to GTTGGGCCGAAAGGCAAC (((..(((....)))))), in data set [1], the folding enthalpy was -15.3 kcal/mol. The Tm in data set [2] came out at 45.4 °C.
As for GTTGGGGGAAACCCCAAC (((((((....))))))), in data set [1], the folding enthalpy is -45.9 kcal/mol. Moreover, the Tm in data set [2] came to 65.6 °C.
For GTTGGGGGAAACCCTAAC (((.(((....))).))), in data set [1], the folding enthalpy is -26.6 kcal/mol. The Tm in data set [2] was determined as 45.1 °C.
On to GTTGGGGGAAACCCTGAC ((..(((....)))..)), for which the folding enthalpy in data set [1] is -23.8 kcal/mol. Besides, the Tm in data set [2] came to 35.6 °C.
Consider GTTGGGGGAAACCTCGAC ((.(.((....)).).)), for which the folding enthalpy in data set [1] was -23.5 kcal/mol. For the same sequence, the Tm in data set [2] was found to be 34.7 °C.
For the sequence GTTGGGGGAAACTCCAGC (.(((.(....).))).), the folding enthalpy in data set [1] is -23.5 kcal/mol. Besides, the Tm in data set [2] was determined as 35.8 °C.
On the same counts, the results for GTTGGTCGAAAGACAAAC (((.(((....))).))) are -26.5 kcal/mol and 48.5 °C.
As to GTTGGTCGAAAGACTAAC (((.(((....))).))), the folding enthalpy in data set [1] was -25.9 kcal/mol. Moreover, in data set [2], the Tm amounted to 50.9 °C.
On the same counts, the results for GTTGGTGAAAACCAAC ((((((....)))))) are -37 kcal/mol and 58.5 °C.
As for GTTGGTGGAAACATCGAC ((.(.((....)).).)), the folding enthalpy in data set [1] is -21.1 kcal/mol. Also, the Tm in data set [2] is 35.1 °C.
Turning to GTTGTAGGAAACCACAAC (((((.(....).))))), the folding enthalpy in data set [1] is -32.5 kcal/mol. Also, the Tm in data set [2] was found to be 39.9 °C.
On to GTTGTCCCGAAAGGGAAC (((..(((....)))))), for which the folding enthalpy in data set [1] is -20.7 kcal/mol. In data set [2], the Tm worked out at 50.4 °C.
Regarding GTTGTCCGAAAGGATAAC (((.(((....))).))), the folding enthalpy in data set [1] was -44.9 kcal/mol. Further, the Tm in data set [2] worked out at 51.9 °C.
On the same counts, the results for GTTGTCGAAAGACTAAAC ((((((....)))..))) are -13.6 kcal/mol and 29.5 °C.
Regarding GTTGTCGAAAGACTTAAC ((((((....)))..))), in data set [1], the folding enthalpy is -10 kcal/mol. In addition, the Tm in data set [2] came out at 27.2 °C.
With GTTGTCGGAAACGATAAC (((.(((....))).))), the folding enthalpy in data set [1] is -34.6 kcal/mol. The Tm in data set [2] turned out to be 47.8 °C.
In the same order, the values of GTTGTCGGAAACGGCAAC ((((.((....)).)))) are -37.7 kcal/mol and 56.2 °C.
On to GTTGTGGGAAACCATAAC (((.(((....))).))), for which the folding enthalpy in data set [1] is -32.4 kcal/mol. Further, the Tm in data set [2] was 43.5 °C.
For GTTGTGGGAAACCATAGC (.(.(((....))).).), in data set [1], the folding enthalpy is -12.7 kcal/mol. In data set [2], the Tm was determined as 27.6 °C.
On the same counts, the results for GTTTAAGAAATTAAAC ((((((....)))))) are -16.8 kcal/mol and 32.4 °C.
